Measured values: PMC11393732 (RSC Medicinal Chemistry, 2024)

Columns and labels:
KDM3B = KDM3B (Homo sapiens, UniProt Q7LBC6); assay: Western blot KDM3B degradation in SW480 cells; assay type: cell-based; settings: SW480 cells, 16 hours
Summary of the method: (§1)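 SW480 cells exposed to test compound for 16 h, then total lysates protein-normalised and run on SDS-PAGE. Semi-dry transfer to PVDF, 1 h block in 5% milk. Primary antibody overnight at 4 °C in 1% milk, secondary 1 h at RT, TBST washes, α-tubulin as loading control. Rescue arms co-treated with MLN4924 (1 μM) or pomalidomide (100 μM). Test compound at 0.1 μM for the KDM3A blot and 1 μM for the KDM3B blot.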

KDM3A = target: T1, KDM3A (Homo sapiens, UniProt Q9Y4C1); assay: Western blot KDM3A degradation in SW480 cells; assay type: cell-based; settings: SW480 cells, 16 hours
T1 sequence (Q9Y4C1 1-1321): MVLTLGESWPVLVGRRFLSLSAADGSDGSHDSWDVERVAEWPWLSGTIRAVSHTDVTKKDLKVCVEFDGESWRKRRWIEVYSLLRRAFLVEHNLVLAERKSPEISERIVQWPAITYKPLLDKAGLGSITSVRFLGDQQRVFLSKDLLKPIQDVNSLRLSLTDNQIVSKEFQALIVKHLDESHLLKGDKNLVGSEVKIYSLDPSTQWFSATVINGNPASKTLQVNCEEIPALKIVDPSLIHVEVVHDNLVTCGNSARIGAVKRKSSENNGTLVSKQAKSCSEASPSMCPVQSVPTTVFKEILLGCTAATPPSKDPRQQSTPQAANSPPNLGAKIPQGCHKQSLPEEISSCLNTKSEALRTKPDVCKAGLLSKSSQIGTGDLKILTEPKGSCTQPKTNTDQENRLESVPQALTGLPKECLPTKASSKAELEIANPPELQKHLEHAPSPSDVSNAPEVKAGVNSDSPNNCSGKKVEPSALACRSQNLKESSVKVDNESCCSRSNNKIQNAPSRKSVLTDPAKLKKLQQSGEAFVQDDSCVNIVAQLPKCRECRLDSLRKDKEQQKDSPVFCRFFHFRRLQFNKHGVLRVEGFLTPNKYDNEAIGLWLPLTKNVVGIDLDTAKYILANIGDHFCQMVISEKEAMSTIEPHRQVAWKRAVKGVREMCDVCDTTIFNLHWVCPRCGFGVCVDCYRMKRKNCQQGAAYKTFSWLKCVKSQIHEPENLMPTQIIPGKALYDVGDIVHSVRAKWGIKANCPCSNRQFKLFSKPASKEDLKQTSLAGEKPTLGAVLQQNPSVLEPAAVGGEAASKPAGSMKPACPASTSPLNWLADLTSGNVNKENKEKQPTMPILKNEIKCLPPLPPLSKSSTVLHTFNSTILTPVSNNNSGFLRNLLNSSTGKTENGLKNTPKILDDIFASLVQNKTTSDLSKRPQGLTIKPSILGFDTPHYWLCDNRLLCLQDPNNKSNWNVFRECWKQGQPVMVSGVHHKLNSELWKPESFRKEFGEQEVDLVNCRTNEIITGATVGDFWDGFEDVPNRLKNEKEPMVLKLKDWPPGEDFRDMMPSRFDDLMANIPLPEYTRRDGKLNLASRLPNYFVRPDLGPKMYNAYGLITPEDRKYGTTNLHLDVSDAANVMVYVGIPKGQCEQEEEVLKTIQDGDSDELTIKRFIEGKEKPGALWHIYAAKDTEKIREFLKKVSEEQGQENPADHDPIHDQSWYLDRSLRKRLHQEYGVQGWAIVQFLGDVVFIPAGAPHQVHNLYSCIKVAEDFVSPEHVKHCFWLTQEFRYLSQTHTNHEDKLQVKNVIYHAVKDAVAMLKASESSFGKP
Summary of the method: as §1

[1] = test system: Wnt target genes in SW480 cells; assay: RT-qPCR of Wnt target gene expression in SW480; assay type: cell-based, human
Summary of the method: (§2)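 Cells in 6-well plates exposed to test compound for 16 h. Total RNA extracted; 1 μg reverse-transcribed with M-MuLV and random hexamers. SYBR Green qPCR for the named genes, quantified by 2ΔΔct against tubulin. Mean ± SD; unpaired two-tailed Student's t-test.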

ALDH^high-HCP-1 CSCs = assay: Tumor sphere formation assay HCP-1; assay type: cell-based, human; settings: 2 weeks
Summary of the method: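 Trypsinised cells passed through a 40 μm strainer and stained with ALDEFLUOR. ALDHHigh cells sorted by FACS, with DEAB-treated cells as gating control. Plated at 1000 cells/well on ultra-low attachment in serum-free MEBM containing 2% B27, 20 ng mL−1 EGF, 10 ng mL−1 FGF, 1 ng mL−1 hydrocortisone, 5 μg mL−1 insulin and 100 μM β-mercaptoethanol. Dosed 1 h after plating; medium renewed at 1 week. Spheres >40 μm counted at 2 weeks for ED50.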

SW480 cells = assay: Clonogenic assay SW480; assay type: cell-based, human; settings: SW480, 2 weeks
Summary of the method: (§3)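 Cells kept in DMEM with 10% FBS and 1% pen–strep, seeded at 500 cells/well and dosed with test compound once attached. Medium refreshed every 3 days for 2 weeks. Colonies stained with 0.5% crystal violet and photographed. ED50 obtained by image analysis.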

CRL-1790 cells = assay: CCK-8 based toxicity assay; assay type: cell-based, human
Summary of the method: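 Non-malignant human colon epithelial CRL-1790 cells grown in EMEM with 10% FBS and 1% pen–strep at 37 °C and 5% CO2. Seeded at 3 × 10^3 cells/well in 96-well plates, then exposed to test compound. Viability read by CCK-8 at 48 h as OD 450 nm. TD50 derived from the dose–response.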

HCP-1 cells = assay: Clonogenic assay HCP-1; assay type: cell-based, human; settings: HCP-1, 2 weeks
Summary of the method: as §3

[2] = test system: Wnt target genes in HCP-1 cells; assay: RT-qPCR of Wnt target gene expression in HCP-1; assay type: cell-based, human
Summary of the method: as §2

[3] = test system: KDM4 family proteins (KDM4A, KDM4B and KDM4C); assay: Western blot KDM4 family proteins in SW480 cells; assay type: cell-based, human
Summary of the method: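 Lysates from compound-treated SW480 cells normalised for total protein and resolved by SDS-PAGE. Semi-dry transfer to PVDF, 1 h block in 5% milk. Overnight incubation at 4 °C with anti-KDM4A, -KDM4B or -KDM4C antibody in 1% milk, secondary 1 h at RT, TBST washes, α-tubulin as loading control.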

[4] = Hepatic metabolism S9 fraction incubation, human; settings: 0.1 μM, plus glutathione, UDPGA, PAPS, 37 °C
[5] = Hepatic metabolism S9 fraction incubation, rat; settings: 0.1 μM, plus glutathione, UDPGA, PAPS, 37 °C
[6] = test system: 293T cells expressing a TCF-responsive luciferase reporter (293T-TCF-Luc); assay: Wnt luciferase reporter assay; assay type: cell-based; settings: Homo sapiens, HEK-293T, 16 h, read-out: IC50 (293T-TCF-Luc)
Summary of the method: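 293T cells stably transduced with a lentiviral TCF/LEF–luciferase reporter and selected in puromycin ([…], 4 days). Seeded at 100 000 cells/well and dosed with test compound on attachment. Wnt signalling stimulated with 20 mM LiCl 4 h later. Lysates taken at 16 h; Bright-Glo luminescence normalised to total protein.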

CSC growth = settings: most cell-based assays ref 16,17; cited from earlier work

Chain of KDM3B (Q7LBC6 whole entry): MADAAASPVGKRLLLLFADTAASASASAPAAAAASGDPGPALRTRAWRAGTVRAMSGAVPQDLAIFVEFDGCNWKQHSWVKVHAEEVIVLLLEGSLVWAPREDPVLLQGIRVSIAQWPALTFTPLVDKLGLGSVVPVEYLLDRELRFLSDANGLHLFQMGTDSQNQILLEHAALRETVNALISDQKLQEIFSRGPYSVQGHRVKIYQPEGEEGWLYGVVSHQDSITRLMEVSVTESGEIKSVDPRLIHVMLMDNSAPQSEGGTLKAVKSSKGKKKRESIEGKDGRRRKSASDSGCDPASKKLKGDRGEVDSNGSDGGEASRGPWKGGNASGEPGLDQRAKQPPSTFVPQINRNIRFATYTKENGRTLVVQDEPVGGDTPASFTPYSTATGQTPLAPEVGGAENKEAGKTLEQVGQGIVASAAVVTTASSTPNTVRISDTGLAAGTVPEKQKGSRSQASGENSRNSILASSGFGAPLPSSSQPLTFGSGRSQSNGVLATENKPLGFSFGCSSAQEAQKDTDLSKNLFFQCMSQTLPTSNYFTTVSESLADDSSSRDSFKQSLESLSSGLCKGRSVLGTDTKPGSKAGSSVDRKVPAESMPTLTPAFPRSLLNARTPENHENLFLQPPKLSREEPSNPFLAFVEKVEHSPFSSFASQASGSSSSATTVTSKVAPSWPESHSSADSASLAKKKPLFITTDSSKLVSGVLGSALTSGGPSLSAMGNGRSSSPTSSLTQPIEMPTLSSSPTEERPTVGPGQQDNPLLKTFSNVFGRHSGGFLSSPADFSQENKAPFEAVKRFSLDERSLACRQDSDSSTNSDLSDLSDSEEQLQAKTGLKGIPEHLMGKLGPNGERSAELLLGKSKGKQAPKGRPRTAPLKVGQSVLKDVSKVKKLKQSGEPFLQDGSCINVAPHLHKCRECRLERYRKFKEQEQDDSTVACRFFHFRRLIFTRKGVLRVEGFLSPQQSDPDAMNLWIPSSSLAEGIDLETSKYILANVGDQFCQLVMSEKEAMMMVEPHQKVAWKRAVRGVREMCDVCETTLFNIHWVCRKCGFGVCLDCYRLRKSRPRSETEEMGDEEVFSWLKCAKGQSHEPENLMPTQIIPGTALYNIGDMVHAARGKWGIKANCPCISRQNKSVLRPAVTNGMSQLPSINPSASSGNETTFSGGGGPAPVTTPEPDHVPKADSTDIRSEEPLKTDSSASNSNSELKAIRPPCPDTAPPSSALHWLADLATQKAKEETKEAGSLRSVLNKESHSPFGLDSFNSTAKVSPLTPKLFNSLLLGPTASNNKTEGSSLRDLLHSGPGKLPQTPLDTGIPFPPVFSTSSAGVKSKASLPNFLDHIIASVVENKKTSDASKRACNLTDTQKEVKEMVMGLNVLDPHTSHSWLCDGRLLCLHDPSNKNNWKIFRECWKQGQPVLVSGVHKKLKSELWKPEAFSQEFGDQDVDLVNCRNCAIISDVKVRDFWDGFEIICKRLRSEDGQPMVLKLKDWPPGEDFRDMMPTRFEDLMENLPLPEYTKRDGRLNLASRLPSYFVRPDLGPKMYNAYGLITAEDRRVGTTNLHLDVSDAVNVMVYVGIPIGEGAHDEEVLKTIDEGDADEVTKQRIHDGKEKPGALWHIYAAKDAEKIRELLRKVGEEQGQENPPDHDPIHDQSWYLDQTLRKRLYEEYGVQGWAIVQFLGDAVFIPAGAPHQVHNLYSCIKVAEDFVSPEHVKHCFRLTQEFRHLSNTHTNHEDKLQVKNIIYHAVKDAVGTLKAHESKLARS

For `O=C1CCC(N2C(=O)c3cccc(NCCOCCOCCOCCNC(=O)c4ccc(O)c5ncccc45)c3C2=O)C(=O)N1` (stereo not drawn) [Compound 3, N-(2-(2-(2-(2-((2-(2,6-Dioxopiperidin-3-yl)-1,3-dioxoisoindolin-4-yl)amino)ethoxy)ethoxy)ethoxy)ethyl)-8-hydroxyquinoline-5-carboxamide], the “KDM3B degradation (western blot)” value (KDM3B) was “little effect in degrading KDM3A and KDM3B” and the “KDM3A degradation (western blot)” value (KDM3A) was “little effect in degrading KDM3A and KDM3B”.

With `O=C1CCC(N2C(=O)c3cccc(NCCOCCOCCOCCOCCOCCNC(=O)c4ccc(O)c5ncccc45)c3C2=O)C(=O)N1` (stereo not drawn) [Compound 5, N-(17-((2-(2,6-Dioxopiperidin-3-yl)-1,3-dioxoisoindolin-4-yl)amino)-3,6,9,12,15-pentaoxaheptadecyl)-8-hydroxyquinoline-5-carboxamide] the “KDM3B degradation (western blot)” value (KDM3B) was “little effect in degrading KDM3A and KDM3B” and the “KDM3A degradation (western blot)” value (KDM3A) was “little effect in degrading KDM3A and KDM3B”.

In the case of `O=C1CCC(N2C(=O)c3cccc(NCCOCCOCCOCCOCCOCCOCCNC(=O)c4ccc(O)c5ncccc45)c3C2=O)C(=O)N1` (stereo not drawn) [Compound 6, N-(20-((2-(2,6-Dioxopiperidin-3-yl)-1,3-dioxoisoindolin-4-yl)amino)-3,6,9,12,15,18-hexaoxaicosyl)-8-hydroxyquinoline-5-carboxamide], the “suppression of Wnt target gene expression (AXIN2, DKK1, CCND1)” value ([1]; SW480, 50 μM, 16-hour treatment, in most cases) is reported as no less than 50%, the “expression of colorectal CSC signature genes (ASCL2, RNF43, ZNRF3, LGR5)” value ([1]; SW480, 16 hours) is reported as “strongly inhibited” and the “ED50 HCP-1 (tumor sphere formation)” value (ALDH^high-HCP-1 CSCs) is reported as 0.51 µM. The colony formation (SW480 cells) was “potently inhibited the colony formation”, the “cell growth of CRL-1790” value (CRL-1790 cells; 60 μM, two-day treatment) was “not dramatically affected” and the “TD50 CRL-1790” value (CRL-1790 cells; CCK8 assay, 48 h post drug treatment) was 400.3 µM. For the same compound, the “KDM3B degradation (western blot)” value (KDM3B) was “limited ability to degrade KDM3A and KDM3B”, the colony formation (HCP-1 cells) was “potently inhibited the colony formation” and the “KDM3A degradation (western blot)” value (KDM3A) was “limited ability to degrade KDM3A and KDM3B”. The “suppression of Wnt target gene expression (AXIN2, DKK1, CCND1)” value ([2]; HCP-1, 50 μM, 16-hour treatment, in most cases) was no less than 50%, the “expression of colorectal CSC signature genes (ASCL2, RNF43, ZNRF3, LGR5)” value ([2]; HCP-1, 16 hours) was “strongly inhibited” and the “effect on KDM4 family proteins” value [3] was “not dramatically affected”.

For `O=C(O)Cc1ccccc1Nc1c(Cl)cccc1Cl` [Diclofenac, reference compound], the “CLint Human (liver, S9)” value [4] was 37.5 µL/min/mg and the “CLint Rat (liver, S9)” value [5] was 6.8 µL/min/mg.

In the case of `O=C(O)c1ccc(O)c2ncccc12` [IOX1, 8-Hydroxyquinoline-5-carboxylic acid, reference compound], the “ED50 HCP-1 (tumor sphere formation)” value (ALDH^high-HCP-1 CSCs) is given as 10.1 µM, the IC50 [6] is given as 48.6 µM and the “effective concentrations for suppressing CSC growth” value (CSC growth) is given as 20 to 50 µM. For the same compound, the “KDM3B degradation (western blot)” value (KDM3B) was “did not induce KDM3A and KDM3B degradation” and the “KDM3A degradation (western blot)” value (KDM3A) was “did not induce KDM3A and KDM3B degradation”.

For `CC(C)NCC(O)COc1cccc2ccccc12` (stereo not drawn) [Propranolol, reference compound], the half-life at 0.1 μM ([4]; human, s9, t 1/2 Human (liver, S9)) was greater than 120 min.
